Results published in ChEMBL document CHEMBL4020827, “Targeting Multiple Effector Pathways in Pancreatic Ductal Adenocarcinoma with a G-Quadruplex-Binding Small Molecule” (J Med Chem, 2018).

Legend:
[1] = tested on: PANC-1; assay: Effect on GLI1 gene expression in human PANC1 cells at 400 nM after 24 hrs by RNA sequence analysis relative to control; type: functional
Outline: (§1)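 PANC-1 (0.35 x 10^6) or MIA PaCa-2 (1.5 x 10^6) cells seeded overnight in 60 mm plates, then exposed to 400 nM compound for 6 or 24 h; untreated cells as controls. Cells were mycoplasma-free and STR-certified. Differential expression by RNA-seq, called at FDR < 0.1.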

[2] = tested on: MIA PaCa-2; assay: Effect on SHANK2 gene expression in human MIAPaCa2 cells at 400 nM after 24 hrs by RNA sequence analysis relative to control; type: functional
Outline: (§2)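 RNA-seq: cells seeded overnight in 60 mm plates (PANC-1 0.35 x 10^6, MIA PaCa-2 1.5 x 10^6 cells/well), then exposed to 400 nM compound for 6 or 24 h against untreated controls. Cell lines mycoplasma-free by RNA-capture ELISA and STR-profiled. Differentially expressed genes called at FDR < 0.1.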

[3] = tested on: MIA PaCa-2; assay: Effect on AKT1S1 gene expression in human MIAPaCa2 cells at 400 nM after 24 hrs by RNA sequence analysis relative to control; type: functional; outline: as §1
[4] = tested on: MIA PaCa-2; assay: Effect on TEAD2 gene expression in human MIAPaCa2 cells at 400 nM after 24 hrs by RNA sequence analysis relative to control; type: functional; outline: as §2
[5] = tested on: MIA PaCa-2; assay: Effect on PRDM16 gene expression in human MIAPaCa2 cells at 400 nM after 6 hrs by RNA sequence analysis relative to control; type: functional
[6] = tested on: WI-38; assay: Growth inhibition of human WI38 cells after 96 hrs by SRB assay; type: cell-based; settings: WI-38, 96 h
[7] = tested on: MIA PaCa-2; assay: Effect on RPTOR gene expression in human MIAPaCa2 cells at 400 nM after 24 hrs by RNA sequence analysis relative to control; type: functional; outline: as §2
[8] = tested on: PANC-1; assay: Effect on GLI4 gene expression in human PANC1 cells at 400 nM after 6 hrs by RNA sequence analysis relative to control; type: functional; outline: as §1
[9] = tested on: MIA PaCa-2; assay: Effect on TEAD4 gene expression in human MIAPaCa2 cells at 400 nM after 24 hrs by RNA sequence analysis relative to control; type: functional; outline: as §2
[10] = tested on: PANC-1; assay: Effect on SHC2 gene expression in human PANC1 cells at 400 nM after 6 hrs by RNA sequence analysis relative to control; type: functional; outline: as §2
[11] = tested on: PANC-1; assay: Effect on AKT1S1 gene expression in human PANC1 cells at 400 nM after 6 hrs by RNA sequence analysis relative to control; type: functional; outline: as §1
[12] = tested on: PANC-1; assay: Effect on PARD6A gene expression in human PANC1 cells at 400 nM after 6 hrs by RNA sequence analysis relative to control; type: functional
[13] = tested on: PANC-1; assay: Effect on MAPK11 gene expression in human PANC1 cells at 400 nM after 6 hrs by RNA sequence analysis relative to control; type: functional
[14] = tested on: MIA PaCa-2; assay: Effect on IQSEC1 gene expression in human MIAPaCa2 cells at 400 nM after 6 hrs by RNA sequence analysis relative to control; type: functional; outline: as §1
[15] = tested on: PANC-1; assay: Effect on IGF2 gene expression in human PANC1 cells at 400 nM after 6 hrs by RNA sequence analysis relative to control; type: functional; outline: as §1
[16] = tested on: PANC-1; assay: Effect on PRDM16 gene expression in human PANC1 cells at 400 nM after 6 hrs by RNA sequence analysis relative to control; type: functional
[17] = Binding affinity to 5'-FAM/3'-TAMRA labeled human telomeric F21T G-quadruplex DNA by direct fluorescence method
Outline: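 Buffer was 50 mM KCl, 10 mM Tris-HCl, 1 mM EDTA, pH 7.3, 25 °C, quartz cuvette. Quenching of ligand emission at 570 nm tracked; KD from a quadratic quenching fit.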

[18] = tested on: MIA PaCa-2; assay: Effect on GLI1 gene expression in human MIAPaCa2 cells at 400 nM after 6 hrs by RNA sequence analysis relative to control; type: functional; outline: as §1
[19] = tested on: MIA PaCa-2; assay: Effect on PFKL gene expression in human MIAPaCa2 cells at 400 nM after 24 hrs by RNA sequence analysis relative to control; type: functional
[20] = Binding affinity to 5'-FAM/3'-TAMRA labeled T-loop duplex DNA (unknown origin) assessed as change in melting temperature at 1 uM by FRET assay
Outline: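 FRET melting with FAM/TAMRA dual-labelled oligonucleotides at 400 nM, annealed at 95 °C for 10 min in 60 mM potassium cacodylate pH 7.4 and slowly cooled. Ligand final 1 μM; solution contains 50 mM K+. Fluorescence read every 0.5 °C over 30–100 °C with 30 s hold, excitation 450–495 nm and emission 515–545 nm. ΔTm from curve fitting, triplicate measurements.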

[21] = tested on: MIA PaCa-2; assay: Antitumor activity against human MIAPaCa2 cells xenografted in CD-1 nude mouse assessed as change in tumor volume at 15 mg/kg, iv administered twice weekly for 4 weeks measured on day 62 relative to control; type: functional
Outline: (§3)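 Female CD-1 nude mice (2-3 months, 20−25 g) given 5 x 10^6 MIA PaCa-2 cells subcutaneously in right flank with Matrigel; dosing began once tumors were established (approx. 13 days, mean 0.05 cm3). Eight mice/group, IV in saline twice weekly for 28 days (8 doses) against a saline group. Tumors measured by calliper (length × width × height × π/6), with body weight. Student's t test.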

[22] = tested on: MIA PaCa-2; assay: Effect on ROBO3 gene expression in human MIAPaCa2 cells at 400 nM after 6 hrs by RNA sequence analysis relative to control; type: functional; outline: as §2
[23] = tested on: MIA PaCa-2; assay: Effect on SMO gene expression in human MIAPaCa2 cells at 400 nM after 24 hrs by RNA sequence analysis relative to control; type: functional; outline: as §2
[24] = tested on: MIA PaCa-2; assay: Effect on GLI2 gene expression in human MIAPaCa2 cells at 400 nM after 6 hrs by RNA sequence analysis relative to control; type: functional; outline: as §1
[25] = tested on: MIA PaCa-2; assay: Antitumor activity against human MIAPaCa2 cells xenografted in CD-1 nude mouse assessed as change in tumor volume at 15 mg/kg, iv administered twice weekly for 4 weeks measured on day 29 relative to control; type: functional; outline: as §3
[26] = tested on: MIA PaCa-2; assay: Effect on PLXNA1 gene expression in human MIAPaCa2 cells at 400 nM after 24 hrs by RNA sequence analysis relative to control; type: functional
[27] = tested on: MIA PaCa-2; assay: Effect on PIK3R3 gene expression in human MIAPaCa2 cells at 400 nM after 24 hrs by RNA sequence analysis relative to control; type: functional
[28] = tested on: PANC-1; assay: Effect on TEAD4 gene expression in human PANC1 cells at 400 nM after 24 hrs by RNA sequence analysis relative to control; type: functional; outline: as §2
[29] = tested on: PANC-1; assay: Effect on PFKL gene expression in human PANC1 cells at 400 nM after 6 hrs by RNA sequence analysis relative to control; type: functional
[30] = tested on: MIA PaCa-2; assay: Effect on TEAD4 gene expression in human MIAPaCa2 cells at 400 nM after 6 hrs by RNA sequence analysis relative to control; type: functional; outline: as §2
[31] = tested on: PANC-1; assay: Effect on ARF6 gene expression in human PANC1 cells at 400 nM after 24 hrs by RNA sequence analysis relative to control; type: functional; outline: as §1
[32] = tested on: MIA PaCa-2; assay: Effect on GLI1 gene expression in human MIAPaCa2 cells at 400 nM after 24 hrs by RNA sequence analysis relative to control; type: functional; outline: as §1

What does the source list for `O=C1c2ccc3c4c(c(NCCN5CCCC5)cc(c24)C(=O)N1CCCN1CCOCC1)C(=O)N(CCCN1CCOCC1)C3=O`?
log2FC [1]: -0.57; log2FC [2]: -1.96; log2FC [3]: -1.09; log2FC [4]: -0.91; log2FC [5]: -2.73; IC50 [6]: 1190 nM; log2FC [7]: -0.68; log2FC [8]: -1.26; log2FC [9]: -0.31; log2FC [10]: -0.52; log2FC [11]: -0.11; log2FC [12]: -0.63; log2FC [13]: -0.38; log2FC [14]: -1.11; log2FC [15]: -1.15; log2FC [16]: -2.4; Kd [17]: 67 nM; log2FC [18]: -0.61; log2FC [19]: -1.18; ΔTm [20]: 0.6 °C; Activity [21]: -85%; log2FC [22]: -0.86; log2FC [23]: -1.21; log2FC [24]: -1.17; Activity [25]: -73.3%; log2FC [26]: -1.56; log2FC [27]: -1.47; log2FC [28]: -0.47; log2FC [29]: -0.21; log2FC [30]: -0.79; log2FC [31]: -0.69; log2FC [32]: -0.64
